{"source": "ChEMBL document CHEMBL1135535", "about": "“Discovery and optimization of a series of carbazole ureas as NPY5 antagonists for the treatment of obesity” (J Med Chem, 2002)", "key": {"[1]": {"molecular_target": "T1, Neuropeptide Y receptor type 5 (Homo sapiens, UniProt Q15761)", "T1 sequence (Q15761 whole entry)": "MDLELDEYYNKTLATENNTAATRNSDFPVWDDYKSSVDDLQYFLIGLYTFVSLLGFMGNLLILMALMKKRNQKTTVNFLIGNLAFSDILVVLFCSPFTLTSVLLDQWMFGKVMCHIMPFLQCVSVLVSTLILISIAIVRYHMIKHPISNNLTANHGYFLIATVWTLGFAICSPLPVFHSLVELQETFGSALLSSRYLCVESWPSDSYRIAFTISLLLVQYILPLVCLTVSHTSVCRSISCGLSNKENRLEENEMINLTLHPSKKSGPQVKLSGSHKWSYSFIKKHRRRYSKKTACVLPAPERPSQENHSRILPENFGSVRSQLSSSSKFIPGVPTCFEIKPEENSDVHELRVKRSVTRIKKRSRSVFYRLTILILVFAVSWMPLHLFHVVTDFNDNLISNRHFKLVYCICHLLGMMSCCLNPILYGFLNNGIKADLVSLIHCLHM", "test": "Binding affinity to the human Neuropeptide Y receptor Y5 (NPY5)", "method_in_brief": "(§1)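 Membranes from Hi5 insect cells infected 48 h with baculovirus carrying rat or human NPY-5 receptor, prepared by sonication in hypotonic Tris/EDTA/sucrose buffer and harvested on a 41% sucrose cushion. 0.01 µCi [125I]PYY incubated with membranes and compound in HEPES buffer (CaCl2, MgCl2, 0.5% BSA, pH 7.4) for 2 h at room temperature. Filtered onto PEI-treated GF/C plates, then scintillation counted.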"}, "[2]": {"tested_on": "Salmonella typhimurium", "test": "Ames activity in TA 98+S9, expressed as maximum fold increase in mutation frequency", "assay_type": "functional, Salmonella enterica subsp. enterica serovar Typhimurium", "method_in_brief": "(§2)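 Salmonella typhimurium TA98 plate incorporation assay with S9 mix. The S9 is the postmitochondrial fraction of livers from Aroclor 1254-treated Sprague–Dawley rats, supplemented with cofactors for NADPH generation. Tested across 6–2000 μg/plate. The value is the maximum increase in mutation frequency relative to background across that dose range.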"}, "[3]": {"tested_on": "Salmonella typhimurium", "test": "Ames activity in TA 98+S9, expressed as maximum fold increase in mutation frequency; NI means no increase", "assay_type": "functional, organism-based", "details": "Salmonella enterica subsp. enterica serovar Typhimurium", "method_in_brief": "as §2"}, "[4]": {"test": "Half life in rat was reported", "assay_type": "ADME, organism-based", "details": "in vivo", "method_in_brief": "(§3)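 Rats received a DMA:PEG:H2O 1:1:1 solution, iv at 10 µmol/kg and po at 30 µmol/kg. Half-life, Vss, clearance, Cmax, Tmax and oral bioavailability were derived from plasma levels.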"}, "[5]": {"molecular_target": "T1, Neuropeptide Y receptor type 5", "test": "In vitro human Neuropeptide Y receptor Y5 functional antagonism (reporter gene assay)"}, "[6]": {"molecular_target": "T2, Neuropeptide Y receptor type 5 (Rattus norvegicus, UniProt Q63634)", "T2 sequence (Q63634 whole entry)": "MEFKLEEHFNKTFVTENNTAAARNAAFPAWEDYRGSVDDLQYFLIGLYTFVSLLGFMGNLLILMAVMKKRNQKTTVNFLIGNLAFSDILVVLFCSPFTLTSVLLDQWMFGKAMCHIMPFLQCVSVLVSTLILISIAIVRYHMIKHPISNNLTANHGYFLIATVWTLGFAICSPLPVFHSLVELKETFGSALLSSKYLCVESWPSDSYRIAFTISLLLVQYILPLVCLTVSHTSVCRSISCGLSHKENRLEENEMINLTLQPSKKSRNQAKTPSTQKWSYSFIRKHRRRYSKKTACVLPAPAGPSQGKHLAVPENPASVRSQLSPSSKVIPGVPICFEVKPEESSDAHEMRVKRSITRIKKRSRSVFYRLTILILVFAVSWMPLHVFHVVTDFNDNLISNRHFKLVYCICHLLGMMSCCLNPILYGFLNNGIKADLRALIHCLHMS", "test": "Binding affinity against rat Neuropeptide Y receptor Y5", "method_in_brief": "as §1"}, "[7]": {"test": "Bioavailability in rat", "assay_type": "ADME, organism-based", "details": "in vivo, read-out: Bioavailabiility", "method_in_brief": "as §3"}, "[8]": {"test": "Compound was evaluated for functional antagonism of NPY activity in cellular Ca flux"}, "[9]": {"test": "Clearance level at a dose 10 umol/kg administered intravenously", "assay_type": "ADME, organism-based", "details": "in vivo, iv"}, "[10]": {"test": "Bioavailability of compound at a dose 30 umol/kg administered orally", "assay_type": "ADME, organism-based", "details": "eutheria, in vivo, po, at 30 µmol/kg"}, "[11]": {"test": "Volume of distribution of compound at a dose 10 umol/kg was administered intravenously", "assay_type": "ADME, organism-based", "details": "in vivo, iv, read-out: Vss"}, "[12]": {"test": "Half-life of compound at a dose 30 umol/kg administered orally", "assay_type": "ADME, organism-based", "details": "in vivo, po"}, "[13]": {"test": "Half-life of compound at a dose 10 umol/kg was administered intravenously", "assay_type": "ADME, organism-based", "details": "in vivo, iv"}, "[14]": {"test": "Tmax of compound at a dose 30 umol/kg administered orally", "assay_type": "ADME, organism-based", "details": "in vivo, po"}, "[15]": {"test": "Maximum concentration of compound at a dose 30 umol/kg administered orally", "assay_type": "ADME, organism-based", "set-up": "dose 30 umol/kg, route oral", "details": "in vivo, po"}, "[16]": {"molecular_target": "T1, Neuropeptide Y receptor type 5", "test": "Compound was evaluated for functional antagonism of Neuropeptide Y receptor Y5 activity in cellular Ca flux"}, "[17]": {"molecular_target": "T1, Neuropeptide Y receptor type 5", "test": "The compound was evaluated in vitro for: human Neuropeptide Y receptor Y5 functional antagonism"}, "[18]": {"test": "Percent inhibition of 5-HT2b and adenosine transport at 10 uM Y1, Y2, Y4 and 80 other receptors at > 10 uM", "assay_type": "functional", "method_in_brief": "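Selectivity screen with compound tested at 10 µM for binding to 5HT2b receptor and for inhibition of adenosine transport. Y1, Y2, Y4 and 80 other receptors were also screened. Human Y1, Y2 and Y4 membranes came from SK-N-MC cells, KAN-TS cells and stable Y4-expressing CHO cells, using the [125I]PYY filtration binding format.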"}, "[19]": {"tested_on": "Rattus norvegicus", "test": "Concentration of compound in rat CSF after oral dosing at 2 mg/kg after 90 min", "assay_type": "functional, organism-based", "set-up": "dose 2 mg/kg", "method_in_brief": "(§4)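 Single oral dose of 2 mg/kg to rats. Plasma, whole brain and CSF concentrations were measured at 90 min.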"}, "[20]": {"tested_on": "Rattus norvegicus", "test": "Concentration of compound in rat whole brain after oral dosing at 2 mg/kg after 90 min", "assay_type": "functional, organism-based", "set-up": "dose 2 mg/kg", "method_in_brief": "as §4"}, "[21]": {"tested_on": "Rattus norvegicus", "test": "Concentration of compound in rat plasma after oral dosing at 2 mg/kg after 90 min", "assay_type": "functional, organism-based", "set-up": "dose 2 mg/kg", "method_in_brief": "as §4"}}}
{"smiles": "CC(C)n1c2ccccc2c2cc(NC(=O)N3CCOCC3)ccc21", "values": [{"measurement": "IC50", "setting": "[1]", "value": 2, "unit": "nM"}]}
{"smiles": "CC(C)n1c2ccccc2c2c(F)c(N)c(F)cc21", "values": [{"measurement": "Mutation frequency", "setting": "[2]", "value": 2}]}
{"smiles": "Cc1c(N)cc(C)c2c1c1ccccc1n2C(C)C", "values": [{"measurement": "NI", "setting": "[3]", "value": "no increase"}]}
{"smiles": "CCn1c2ccccc2c2cc(NC(=O)CCc3ccncc3)ccc21", "values": [{"measurement": "half-life", "setting": "[4]", "value": 0.25, "unit": "h"}, {"measurement": "IC50", "setting": "[1]", "value": 2, "unit": "nM"}, {"measurement": "IC50", "setting": "[5]", "value": 11, "unit": "nM"}, {"measurement": "IC50", "setting": "[6]", "value": 7, "unit": "nM"}, {"measurement": "bioavailability", "setting": "[7]", "value": 1, "unit": "%"}, {"measurement": "IC50", "setting": "[8]", "value": 2, "unit": "nM"}]}
{"smiles": "CC(C)c1c(NC(=O)N2CCOCC2)ccc2c1c1ccccc1n2C(C)C", "values": [{"measurement": "IC50", "setting": "[1]", "value": 770, "unit": "nM"}]}
{"smiles": "CC(=O)n1c2ccccc2c2cc(NC(=O)CCc3ccncc3)ccc21", "values": [{"measurement": "IC50", "setting": "[1]", "value": 3, "unit": "nM"}]}
{"smiles": "CN(C)S(=O)(=O)n1c2ccccc2c2cc(N)ccc21", "values": [{"measurement": "Max fold increase", "setting": "[2]", "value": 39}]}
{"smiles": "CC(C)(C)Cn1c2ccccc2c2cc(N)ccc21", "values": [{"measurement": "Mutation frequency", "setting": "[2]", "value": 5}]}
{"smiles": "Cc1c(NC(=O)N2CCOCC2)ccc2c1c1ccccc1n2C(C)C", "values": [{"measurement": "clearance", "setting": "[9]", "value": 1.33, "unit": "mL/min/kg"}, {"measurement": "bioavailability", "setting": "[10]", "value": 76, "unit": "%"}, {"measurement": "Vd", "setting": "[11]", "value": 0.41, "unit": "L/kg"}, {"measurement": "half-life", "setting": "[12]", "value": 6.4, "unit": "h"}, {"measurement": "half-life", "setting": "[13]", "value": 3.7, "unit": "h"}, {"measurement": "Tmax", "setting": "[14]", "value": 1, "unit": "h"}, {"measurement": "Cmax", "setting": "[15]", "value": 35, "unit": "µM"}, {"measurement": "IC50", "setting": "[1]", "value": 3, "unit": "nM"}, {"measurement": "IC50", "setting": "[16]", "value": 6, "unit": "nM"}, {"measurement": "IC50", "setting": "[17]", "value": 37, "unit": "nM"}, {"measurement": "inhibition", "setting": "[18]", "value": 70, "unit": "%"}]}
{"smiles": "Cn1c2ccccc2c2cc(NC(=O)CCc3ccncc3)ccc21", "values": [{"measurement": "IC50", "setting": "[1]", "value": 33, "unit": "nM"}]}
{"smiles": "CCn1c2ccccc2c2cc(CNC(=O)Cc3ccncc3)ccc21", "values": [{"measurement": "IC50", "setting": "[1]", "value": 3400, "unit": "nM"}]}
{"smiles": "CC(C)n1c2ccccc2c2cc(N)ccc21", "values": [{"measurement": "Mutation frequency", "setting": "[2]", "value": 3}]}
{"smiles": "CC(C)(C)Cn1c2ccccc2c2cc(NC(=O)N3CCOCC3)ccc21", "values": [{"measurement": "IC50", "setting": "[1]", "value": 78, "unit": "nM"}]}
{"smiles": "Cc1cc2c(c(C)c1NC(=O)N1CCOCC1)c1ccccc1n2C(C)C", "values": [{"measurement": "IC50", "setting": "[1]", "value": 390, "unit": "nM"}]}
{"smiles": "CC(C)n1c2ccccc2c2c(F)c(NC(=O)N3CCOCC3)c(F)cc21", "values": [{"measurement": "IC50", "setting": "[1]", "value": 12, "unit": "nM"}]}
{"smiles": "Cc1cc2c(c(C)c1N)c1ccccc1n2C(C)C", "values": [{"measurement": "NI", "setting": "[3]", "value": "no increase"}]}
{"smiles": "CC(C)n1c2ccc(F)cc2c2cc(NC(=O)N3CCOCC3)ccc21", "values": [{"measurement": "IC50", "setting": "[1]", "value": 3, "unit": "nM"}]}
{"smiles": "Cc1c(NC(=O)N2CCOCC2)cc(C)c2c1c1ccccc1n2C(C)C", "values": [{"measurement": "IC50", "setting": "[1]", "value": 710, "unit": "nM"}]}
{"smiles": "CC(C)c1c(N)ccc2c1c1ccccc1n2C(C)C", "values": [{"measurement": "NI", "setting": "[3]", "value": "no increase"}]}
{"smiles": "CCn1c2ccccc2c2cccc(NC(=O)CCc3ccncc3)c21", "values": [{"measurement": "IC50", "setting": "[1]", "value": 440, "unit": "nM"}]}
{"smiles": "CCn1c2ccccc2c2cc(NC(=O)N3CCOCC3)ccc21", "values": [{"measurement": "IC50", "setting": "[1]", "value": 7, "unit": "nM"}, {"measurement": "Concentration", "setting": "[19]", "value": 17, "unit": "nM"}, {"measurement": "Concentration", "setting": "[20]", "value": 500, "unit": "nM"}, {"measurement": "Concentration", "setting": "[21]", "value": 740, "unit": "nM"}]}
{"smiles": "Cc1cccc2c3cc(NC(=O)N4CCOCC4)ccc3n(C(C)C)c12", "values": [{"measurement": "IC50", "setting": "[1]", "value": 2, "unit": "nM"}]}
{"smiles": "CC(C)n1c2ccc(N)cc2c2cc(F)ccc21", "values": [{"measurement": "Mutation frequency", "setting": "[2]", "value": 15}]}
